These results are taken from ChEMBL document CHEMBL2057168, “(1aR,5aR)1a,3,5,5a-Tetrahydro-1H-2,3-diaza-cyclopropa[a]pentalene-4-carboxylic acid (MK-1903): a potent GPR109a agonist that lowers free fatty acids in humans” (J Med Chem, 2012).

Active and inactive are the calls of the source. The calls are words filed in the database; no cut-off is given here.

Series [1] is described as follows: Cmax in human at 175 mg, po QID administered on day 1 followed by 2-days wash out period after which dosing continued up to day 11 measured on day 1. It is filed as ADME, organism-based. Also noted: dose 175 mg, route oral. As to conditions: in vivo. In outline:
(§1)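 Healthy male volunteers took part in a double-blind, randomized, placebo-controlled dose-escalation study, with cohorts of 8 (6 on drug, 2 on placebo). Each subject got an oral dose on day 1, then a 2-day washout, then dosing on days 4–11. The 200 mg qd group was titrated over days 1–4. Venous plasma was sampled predose and 0.5–12 h postdose on days 1, 4 and 11, and predose on days 5–10 for troughs.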

The nature of series [2]: AUC (0 to 12 hrs) in human at 150 mg, po BID administered on day 1 followed by 2-day wash out period after which dosing continued up to day 11 measured on day 1. The series is classed as ADME, organism-based. Details: dose 150 mg, time < 12 hr, route oral. As to conditions: plasma. In outline:
(§2)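 Double-blind, placebo-controlled, randomized dose-escalation study in healthy male volunteers, six cohorts of eight (six active, two placebo). Oral dose on day 1, two-day washout, then dosing days 4–11; the 200 mg qd cohort was titrated over days 1–4. Venous blood taken predose and at 0.5–12 h on days 1, 4 and 11; plasma drug measured. τ 12 h (bid), 24 h (qd), 8 h (tid), 6 h (qid).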

Series [3] is described as follows: Cmax in human at 175 mg, po QID administered on day 1 followed by 2-days wash out period after which dosing continued up to day 11 measured on day 4. Also noted: dose 175 mg, route oral. As to conditions: in vivo. It is filed as ADME, organism-based. In outline:
as §1

The subject of series [4] is Rattus norvegicus. In words: Dose normalized AUC in Sprague-Dawley rat at 10 mg/kg, po. It is filed as ADME, organism-based. Also noted: dose 10 mg/kg, route oral. The settings on record: in vivo. In outline:
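Male Sprague-Dawley rats were dosed at 10 mg/kg po or 2 mg/kg iv in 80% PEG400/20% phosphate-buffered saline, fasted overnight before the oral dose. Jugular blood was sampled serially from 0.25 to 21 h over 24 h, and heparinized plasma was prepared. Drug was assayed by HPLC/MS/MS (quantitation range 1–2000 ng/mL).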

The nature of series [5]: AUC (0 to 8 hrs) in human at 150 mg, po TID administered on day 1 followed by 2-days wash out period after which dosing continued up to day 11 measured on day 11. As to conditions: plasma. Details: time < 8 hr, dose 150 mg, route oral. It is filed as ADME, organism-based. The essentials: as §2
Series [6] can be described thus: Tmax in human at 100 mg, po BID administered on day 1 followed by 2-day wash out period after which dosing continued up to day 11 measured on day 1. It is filed as ADME, organism-based. The settings on record: in vivo. The essentials:
as §1

A short description of series [7]: Cmin in human at 150 mg, po BID administered on day 1 followed by 2-day wash out period after which dosing continued up to day 11 measured on day 11 at 12 hrs. It is filed as ADME, organism-based. The settings on record: in vivo, read-out: Cmin. The essentials: as §1
A short description of series [8]: Cmax in human at titreated po dose administered from day 1 to 4 followed by 200 mg, po QD administered up to day 11 measured on day 4. It is filed as ADME, organism-based. Also noted: dose 200 mg, route oral. As to conditions: in vivo. The essentials:
as §1

In series [9] the test system is Rattus norvegicus. In words: Antidyslipedic activity in fasted Sprague-Dawley rat assessed as decrease in free fatty acid level at 0.001 mg/kg, po by NEFA C-free fatty acid assay. It is filed as functional, organism-based. Also noted: dose 0.001 mg/kg. The essentials: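 Male Sprague-Dawley rats fasted, compound by oral gavage, serial plasma sampling after dosing for free fatty acids over a time course; vehicle-dosed control group.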

Series [10] deals with Homo sapiens. In words: Activation of GPR109a receptor in po dosed human assessed as PGD2 metabolite level in urine. It is filed as functional, organism-based.
Series [11] in a line: AUC (0 to 12 hrs) in human at 100 mg, po BID administered on day 1 followed by 2-day wash out period after which dosing continued up to day 11 measured on day 1. The series is classed as ADME, organism-based. Details: dose 100 mg, time < 12 hr, route oral. The settings on record: plasma. The essentials:
as §2

Series [12] can be described thus: Cmin in human at 150 mg, po TID administered on day 1 followed by 2-days wash out period after which dosing continued up to day 11 measured on day 4 at 8 hrs. It is filed as ADME, organism-based. The settings on record: in vivo, read-out: Cmin. In outline:
as §1

A short description of series [13]: Volume of distribution in dog. As to conditions: in vivo. The series is classed as ADME, organism-based, Canis lupus familiaris.

The Cmax is the highest concentration seen after dosing. Broadly, the AUC is the area under the concentration-time curve, a measure of exposure. For orientation: Tmax means the time from dosing to the highest level. For orientation: Vd means a proportionality between amount in the body and measured concentration, not a real space. Lower therefore signals little distribution into tissue. For `O=C(O)c1n[nH]c2c1C[C@H]1C[C@@H]21`, the figures for the Cmax in series [1], in series [3] and in series [8] were 52.6 nM, 49.9 nM and 56.3 nM, respectively. Moreover, the AUC at 12 h in series [2] turned out to be 0.0977 µM·h; in series [11] it was 0.0728 µM·h. This compound also displayed an AUC/dose in series [4] of 5.1 µM·kg·h/mg. The compound further returned an exposure (AUC) at 8 h in [5] of 0.0879 µM·h. Moreover, the Tmax in series [6] is 1 h. For the same compound, the concentration at 12 h in series [7] came to 0.208 nM. In [9], the result was inactive. The Activity result in [10] is “Dose-dependent effect”. The concentration at 8 h in series [12] turned out to be 0.583 nM. This compound showed a distribution volume (Vd) in series [13] of 0.41 L/kg.
